Data reported in ChEMBL document CHEMBL3044622, “Effectiveness and mode of action of phosphonate inhibitors of plant glutamine synthetase” (Pest Manag Sci, 2010).

Assays:
[1] = biological target: T1, Glutamine synthetase, chloroplastic (Zea mays) (UniProt P25462); experiment: Inhibition of Zea mays cv. Jeff (maize) leaf glutamine synthetase using L-glutamate as substrate assessed as inorganic phosphate production at 1 mM after 20 min by malachite green assay relative to control
T1 sequence (whole entry): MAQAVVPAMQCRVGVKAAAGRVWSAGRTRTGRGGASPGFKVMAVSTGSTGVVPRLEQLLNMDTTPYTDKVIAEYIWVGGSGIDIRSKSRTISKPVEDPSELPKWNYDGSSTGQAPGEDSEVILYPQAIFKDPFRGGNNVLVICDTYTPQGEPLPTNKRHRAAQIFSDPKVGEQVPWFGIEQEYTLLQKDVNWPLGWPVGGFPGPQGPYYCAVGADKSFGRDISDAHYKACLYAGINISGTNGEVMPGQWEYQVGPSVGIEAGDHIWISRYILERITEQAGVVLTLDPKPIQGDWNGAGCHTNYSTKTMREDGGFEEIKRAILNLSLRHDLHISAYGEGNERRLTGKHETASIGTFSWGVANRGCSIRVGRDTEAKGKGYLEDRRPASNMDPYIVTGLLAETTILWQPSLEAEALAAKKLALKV

[2] = biological target: T2, Glutamine synthetase, chloroplastic (Zea mays, UniProt P25462); experiment: Inhibition of Zea mays cv. Jeff (maize) leaf glutamine synthetase using L-glutamate as substrate assessed as inorganic phosphate production after 20 min by malachite green assay relative to control
T2 sequence (P25462 whole entry): T1 sequence (whole entry)
In short: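 GS purified from three-leaf-stage maize seedling leaves by ammonium sulfate, DEAE-Sephacel, Reactive Blue flow-through and Mono-Q steps. Inhibitor adjusted to pH 7.4 with KOH, 0.001–5 mM; IC50 by probit method.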

[3] = biological target: T2, Glutamine synthetase, chloroplastic; experiment: Non-competitive inhibition of Zea mays cv. Jeff( maize) leaf glutamine synthetase using L-glutamate as substrate Lineweaver-Burk plot analysis
[4] = biological target: T2, Glutamine synthetase, chloroplastic; experiment: Un-competitive inhibition of Zea mays cv. Jeff (maize) leaf glutamine synthetase using ATP as substrate Lineweaver-Burk plot analysis
In short: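 With purified maize leaf GS in the biosynthetic assay (Pi by malachite green, 35 °C), ATP was varied at seven levels from 0.2 to 1 mM with L-glutamate fixed at 50 mM. Four inhibitor levels, 0.5- to 3-fold the I50, each at least in triplicate. Lineweaver–Burk plots were used, and Ki came from Dixon replots. Values are means ± SEM.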

Molecule NC(c1ccccc1Br)P(=O)(O)O (centres undefined) [AMINO(2-BROMOPHENYL)METHYLPHOSPHONIC ACID] has an inhibition [1] of 42.5% and an IC50 [2] of 4100 µM.

With O=P(O)(O)C(Nc1c(Cl)cccc1Cl)P(=O)(O)O [2,6-DICHLOROPHENYLAMINOMETHYLENEBISPHOSPHONIC ACID] the inhibition [1] was 81.1% and the IC50 [2] was 15 µM.

With NC(c1cccc(F)c1)P(=O)(O)O (centres undefined) the inhibition [1] was 7.9%.

Work on O=P(O)(O)C(O)c1ccc(Cl)cc1Cl (centres undefined) [(2,4-DICHLOROPHENYL)(HYDROXY)METHYLPHOSPHONIC ACID] yielded an inhibition [1] of 31.9% and an IC50 [2] of 4830 µM.

For O=P(O)(O)C(Nc1cc(Cl)cc(Cl)c1)P(=O)(O)O [(3,5-DICHLOROPHENYLAMINO)METHYLENEDIPHOSPHONIC ACID], the Ki [3] was 7.2 µM, the inhibition [1] was 86.3% and the IC50 [2] was 7.6 µM. The Ki [4] was 6.4 µM.

O=P(O)(O)C(O)c1cccc(Cl)c1Cl (centres undefined) [(2,3-DICHLOROPHENYL)(HYDROXY)METHYLPHOSPHONIC ACID] showed an inhibition [1] of 47.2% and an IC50 [2] of 1160 µM.

With Cc1cc(C)cc(NC(P(=O)(O)O)P(=O)(O)O)c1 [3,5-DIMETHYLPHENYLAMINOMETHYLENEBISPHOSPHONIC ACID] the Ki [3] was 53 µM, the inhibition [1] was 67.5% and the IC50 [2] was 56 µM. It also gave a Ki [4] of 55 µM.

In the case of NC(c1ccccc1F)P(=O)(O)O (centres undefined) [AMINO(2-FLUOROPHENYL)METHYLPHOSPHONIC ACID], the inhibition [1] is reported as 26.7% and the IC50 [2] is reported as 10100 µM.

O=P(O)(O)C(O)c1ccc(Cl)c(Cl)c1 (centres undefined) was tested, and the inhibition [1] was 14.6%.

Work on O=P(O)(O)C(Nc1ccc(Cl)c(Cl)c1)P(=O)(O)O [3,4-DICHLOROPHENYLAMINOMETHYLENEBISPHOSPHONIC ACID] yielded an inhibition [1] of 73.8% and an IC50 [2] of 31.9 µM.

NC(c1ccccc1)P(=O)(O)O (centres undefined) was tested, and the inhibition [1] was 13.6%.

COc1cccc(C(N)P(=O)(O)O)c1OC (centres undefined) gave an inhibition [1] of -1.2%.

O=P(O)(O)C(O)c1ccc(Cl)cc1 (centres undefined) was tested, and the inhibition [1] was 8.3%.

With NC(c1ccc(Cl)cc1Cl)P(=O)(O)O (centres undefined) [AMINO(2,4-DICHLOROPHENYL)METHYLPHOSPHONIC ACID] the inhibition [1] was 40.7% and the IC50 [2] was 2610 µM.

O=P(O)(O)C(O)c1c(Cl)cccc1Cl (centres undefined) showed an inhibition [1] of 10.7%.

O=P(O)(O)C(Nc1ccc(Cl)cc1Cl)P(=O)(O)O [2,4-DICHLOROPHENYLAMINOMETHYLENEBISPHOSPHONIC ACID] gave an inhibition [1] of 79.7% and an IC50 [2] of 21.2 µM.

In the case of O=P(O)(O)C(Nc1cc(Cl)ccc1Cl)P(=O)(O)O [2,5-DICHLOROPHENYLAMINOMETHYLENEBISPHOSPHONIC ACID], the inhibition [1] is reported as 79.1% and the IC50 [2] is reported as 39.2 µM.

O=P(O)(O)C(Nc1ccc(Cl)cc1)P(=O)(O)O [(4-CHLOROPHENYLAMINO)METHYLENEDIPHOSPHONIC ACID] gave an inhibition [1] of 79.1% and an IC50 [2] of 21 µM.

NC(c1cccc(Cl)c1)P(=O)(O)O (centres undefined) was tested, and the inhibition [1] was 8.1%.

NC(c1ccccc1Cl)P(=O)(O)O (centres undefined) [AMINO(2-CHLOROPHENYL)METHYLPHOSPHONIC ACID] showed an inhibition [1] of 36.3% and an IC50 [2] of 5810 µM.

For O=P(O)(O)C(O)c1cccc(Cl)c1 (centres undefined), the inhibition [1] was 12.3%.

NC(c1cccc(Cl)c1Cl)P(=O)(O)O (centres undefined) [AMINO(2,3-DICHLOROPHENYL)METHYLPHOSPHONIC ACID] gave an inhibition [1] of 47.7% and an IC50 [2] of 1050 µM.

O=P(O)(O)C(O)c1ccccc1Cl (centres undefined) [(2-CHLOROPHENYL)(HYDROXY)METHYLPHOSPHONIC ACID] showed an inhibition [1] of 27% and an IC50 [2] of 6610 µM.

Molecule O=P(O)(O)C(Nc1cccc(Cl)c1Cl)P(=O)(O)O [2,3-DICHLOROPHENYLAMINOMETHYLENEBISPHOSPHONIC ACID] has an inhibition [1] of 84.9% and an IC50 [2] of 12.8 µM.
